The source of these data is ChEMBL document CHEMBL1124161, “4-Hydroxy-3-quinolinecarboxamides with antiarthritic and analgesic activities” (J Med Chem, 1988).

Experiment [1] concerns Mus musculus. In words: Analgesic activity against acetic acid induced writhing test in mouse administered po at 100 mg/kg; IA=Inactive. The format is functional, organism-based. Further details: dose 100 mg/kg. Put shortly:
(§1)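 Female mice (20–22 g), groups of 10, fasted 7 h; drug given orally 30 min before intraperitoneal injection of 0.2 mL 1% aqueous acetic acid. Stretching/writhing movements counted from minute 5 to 20 after irritant.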
(In general: Writhing tests count abdominal constrictions after an irritant is injected.)

For experiment [2], the system named is Rattus norvegicus. In words: Antiinflammatory activity against carrageenan-induced foot edema in rat administered po at 100 mg/kg; IA=Inactive. The format is functional, organism-based. Set-up: dose 100 mg/kg.
Experiment [3] concerns Rattus norvegicus. In words: Antiarthritis activity against adjuvant-induced arthritis in rats administered po at 10 mg/kg; IA= Inactive. The format is functional, organism-based. Set-up: dose 10 mg/kg.
The subject of experiment [4] is Mus musculus. Description: Analgesic activity against acetic acid induced writhing test in mouse after peroral administration at 100 mg/kg; IA=Inactive. Further details: dose 100 mg/kg. The format is functional, organism-based. Put shortly: as §1
In experiment [5] the test system is Rattus norvegicus. Description: Anti-arthritis activity against adjuvant-induced arthritis in rats after peroral administration. The format is functional. Put shortly:
(§2)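 Groups of five male Lewis rats, 40–50 days old, given intraplantar injection in right hind paw of 0.6 mg Mycobacterium butyricum in 0.1 mL Bayol 55. Drug given in food from adjuvant day to day 17. Injected and noninjected hind paw volumes measured day 17 against normal controls. ED50 by least-squares curve fitting or Litchfield–Wilcoxon probit.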

Experiment [6] deals with Mus musculus. In words: Analgesic activity against acetic acid induced writhing test in mouse after peroral administration. The format is functional.
In experiment [7] the test system is Rattus norvegicus. In words: Antiinflammatory activity against carrageenan-induced foot edema in rat after oral administration of 20 mg/kg; IA=Inactive. Further details: dose 20 mg/kg. The format is functional, organism-based. For orientation: The carrageenan paw model is a standard test of acute inflammation.
The subject of experiment [8] is Mus musculus. In words: Analgesic activity against acetic acid induced writhing test in mouse after peroral administration at 25 mg/kg; IA=Inactive. The format is functional, organism-based. Further details: dose 25 mg/kg. The gist of the method:
as §1

Experiment [9] relates to Mus musculus. Description: Analgesic activity against acetic acid induced writhing test in mouse after peroral administration of 100 mg/kg; IA=Inactive. The format is functional, organism-based. Further details: dose 100 mg/kg. The gist of the method: as §1
Experiment [10] concerns Rattus norvegicus. Description: Antiinflammatory activity against carrageenan-induced foot edema in rat after peroral administration of 100 mg/kg; IA=Inactive. The format is functional, organism-based. Further details: dose 100 mg/kg.
The subject of experiment [11] is Rattus norvegicus. Description: Antiinflammatory activity against carrageenan-induced foot edema in rat after peroral administration of 300 mg/kg; IA=Inactive. Set-up: dose 300 mg/kg. The format is functional, organism-based.
In experiment [12] the test system is Mus musculus. Description: Analgesic activity against acetic acid induced writhing test in mouse after peroral administration, treatment 6 hr before testing. The note with it: po. The format is functional. The gist of the method:
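Groups of 10 female mice (20–22 g), fasted 7 h, dosed orally 6 h before ip injection of 0.2 mL 1% aqueous acetic acid. Stretching and writhing movements counted from minute 5 to 20 after irritant. ED50 evaluated graphically or by computerized least-squares curve fitting.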

The test system of experiment [13] is Rattus norvegicus. Description: Ulcerogenic effect after oral administration (gastric ulcer). The format is functional. The gist of the method:
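Groups of eight female rats (120–150 g), fasted 24 h, dosed orally; killed 7 h later and stomachs scored. Ulceration index = (mean ulcer degree × rats with ulcers / number of rats) × 100, ulcers being scores above 0.5. ED100 (index 100, max 300) read graphically.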

For experiment [14], the system named is Rattus norvegicus. Description: Ulcerogenic effect after oral administration (intestinal ulcer). The format is functional. Put shortly:
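Nonfasted male rats (150–180 g) killed 24 h after oral dosing, and intestinal ulcers scored. Ulceration index = (mean degree × rats with ulcers / rats) × 100. ED100 (index 100) determined graphically.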

The species entered for experiment [15] is Rattus norvegicus. Description: Antiarthritis activity against adjuvant-induced arthritis in rats. The format is functional. The gist of the method:
as §2

In experiment [16] the test system is Rattus norvegicus. Description: Antiinflammatory activity against carrageenan-induced foot edema in rat after peroral administration. The format is functional. Particulars: po. The gist of the method:
(§3)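 Groups of eight male Sprague-Dawley rats (150–180 g) dosed orally at the time of subplantar injection of 0.5 mg carrageenin. Paw volume difference measured before and 5 h after injection. Expressed as ED40, estimated graphically or by Litchfield–Wilcoxon probit analysis.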

Experiment [17] addresses T1, Polyunsaturated fatty acid 5-lipoxygenase (Rattus norvegicus, UniProt P12527).
T1 sequence (P12527 whole entry): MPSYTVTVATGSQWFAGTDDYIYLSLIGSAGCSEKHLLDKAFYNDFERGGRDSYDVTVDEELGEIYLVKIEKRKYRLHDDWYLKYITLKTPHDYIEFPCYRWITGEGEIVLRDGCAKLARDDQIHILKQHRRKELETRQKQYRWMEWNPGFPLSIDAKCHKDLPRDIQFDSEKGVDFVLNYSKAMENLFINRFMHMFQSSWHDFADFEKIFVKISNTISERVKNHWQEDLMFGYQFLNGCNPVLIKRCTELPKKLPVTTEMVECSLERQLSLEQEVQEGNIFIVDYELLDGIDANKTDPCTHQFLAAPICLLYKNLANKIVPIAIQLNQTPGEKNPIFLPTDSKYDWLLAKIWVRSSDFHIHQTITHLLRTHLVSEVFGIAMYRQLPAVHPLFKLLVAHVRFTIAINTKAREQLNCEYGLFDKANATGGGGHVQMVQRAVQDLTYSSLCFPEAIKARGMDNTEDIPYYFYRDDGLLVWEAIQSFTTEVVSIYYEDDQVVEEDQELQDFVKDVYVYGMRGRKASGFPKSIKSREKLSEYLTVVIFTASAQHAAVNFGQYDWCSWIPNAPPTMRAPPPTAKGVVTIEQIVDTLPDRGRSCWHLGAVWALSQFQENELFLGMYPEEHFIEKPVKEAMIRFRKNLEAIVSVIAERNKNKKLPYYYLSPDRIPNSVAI
Description: Inhibition of 5-lipoxygenase from rat peritoneal neutrophils in vitro.

The next experiment addresses T2, Cyclooxygenase (Bos taurus, UniProt O62664+O62698).
T2 sequence (O62664 whole entry): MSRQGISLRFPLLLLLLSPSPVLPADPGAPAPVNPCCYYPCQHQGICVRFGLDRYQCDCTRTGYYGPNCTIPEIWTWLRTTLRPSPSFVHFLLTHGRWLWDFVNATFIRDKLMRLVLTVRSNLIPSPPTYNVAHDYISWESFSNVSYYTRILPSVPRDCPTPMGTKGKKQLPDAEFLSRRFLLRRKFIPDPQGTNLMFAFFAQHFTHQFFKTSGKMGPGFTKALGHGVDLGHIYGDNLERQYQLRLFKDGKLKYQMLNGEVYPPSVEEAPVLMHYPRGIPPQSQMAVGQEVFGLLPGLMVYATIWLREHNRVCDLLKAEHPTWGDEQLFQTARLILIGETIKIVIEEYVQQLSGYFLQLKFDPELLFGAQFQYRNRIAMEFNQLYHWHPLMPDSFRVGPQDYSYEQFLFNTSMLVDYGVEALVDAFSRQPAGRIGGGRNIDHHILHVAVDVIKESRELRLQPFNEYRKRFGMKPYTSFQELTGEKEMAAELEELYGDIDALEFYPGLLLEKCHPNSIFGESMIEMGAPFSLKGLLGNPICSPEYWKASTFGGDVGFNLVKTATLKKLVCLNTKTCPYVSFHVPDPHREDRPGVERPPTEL
T2 sequence (O62698 whole entry): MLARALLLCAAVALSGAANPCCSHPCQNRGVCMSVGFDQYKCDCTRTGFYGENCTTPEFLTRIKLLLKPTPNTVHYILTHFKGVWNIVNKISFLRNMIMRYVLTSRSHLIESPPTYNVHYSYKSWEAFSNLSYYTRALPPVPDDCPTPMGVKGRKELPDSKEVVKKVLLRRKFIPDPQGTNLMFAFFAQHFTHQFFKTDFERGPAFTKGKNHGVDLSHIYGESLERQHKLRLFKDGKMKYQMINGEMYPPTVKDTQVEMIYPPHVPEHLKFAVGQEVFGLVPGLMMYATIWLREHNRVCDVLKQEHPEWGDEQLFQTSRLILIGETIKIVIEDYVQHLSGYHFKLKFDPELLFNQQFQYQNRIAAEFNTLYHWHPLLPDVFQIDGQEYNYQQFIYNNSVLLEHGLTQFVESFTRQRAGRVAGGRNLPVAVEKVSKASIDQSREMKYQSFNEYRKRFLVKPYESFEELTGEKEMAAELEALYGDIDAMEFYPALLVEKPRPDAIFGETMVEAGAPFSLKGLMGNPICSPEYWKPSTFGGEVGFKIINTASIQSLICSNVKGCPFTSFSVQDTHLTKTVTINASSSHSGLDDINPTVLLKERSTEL
Description: Inhibition of bovine Prostaglandin G/H synthase in seminal vesicle microsomes in vitro.

Experiment [18] deals with Rattus norvegicus. In words: Antiinflammatory activity against carrageenan-induced foot edema after peroral administration in rat. The format is functional. Particulars: po. Put shortly:
as §3

[19] abbreviates: Rattus norvegicus, po, read-out: ED50.
[20] abbreviates: Mus musculus, po, read-out: ED50.

The source made the active and inactive calls. No cut-off for these calls is given here.

The ED50 is the midpoint of the dose-response relation. With `O=C(Nc1nccs1)c1c(C(O)c2ccccc2)nc2c(C(F)(F)F)cccc2c1O` (stereo unspecified), the ED50 result with Mus musculus [1] and in the experiment with Rattus norvegicus [3] was “inactive” throughout. Moreover, the ED40 entry with Rattus norvegicus [2] is “inactive”.

Consider `CCCCCCCCCCCC(=O)OC(CC)c1nc2c(C(F)(F)F)cccc2c(O)c1C(=O)Nc1nccs1` (stereo unspecified), for which the ED50 result with Mus musculus [4] is “inactive”. Besides, the ED50 in the experiment with Rattus norvegicus [5] (setting [19]) is over 5 mg/kg.

Take `O=C(Nc1nccs1)c1c(Cc2ccccc2)nc2c(C(F)(F)F)cccc2c1O`: the ED50 with Mus musculus [6] (setting [20]) stood at 40 mg/kg. Also, the ED50 entry in the experiment with Rattus norvegicus [7] was “inactive”.

Take `CCCCc1nc2c(C(F)(F)F)cccc2c(O)c1C(=O)Nc1nccs1`: the ED50 in the experiment with Mus musculus [6] (setting [20]) came out at 50 mg/kg. Besides, in the experiment on Rattus norvegicus [7], the ED50 result was “inactive”.

On to `CC(Cl)(Cl)c1nc2c(C(F)(F)F)cccc2c(O)c1C(=O)Nc1nccs1`, for which, in the experiment on Mus musculus [8], the ED50 result was “inactive”.

In the case of `Cn1ccnc1NC(=O)c1c(C(F)(F)F)nc2c(C(F)(F)F)cccc2c1O`, the ED50 entry in the experiment on Mus musculus [9] and in the experiment with Rattus norvegicus [10] was “inactive” in each case.

`O=C(Nc1nccs1)c1cnc2cc(Cl)ccc2c1O`: the ED50 in the experiment on Mus musculus [6] (setting [20]) is over 100 mg/kg. The ED50 result in the experiment with Rattus norvegicus [11] was “inactive”.

For orientation: IC50 means the concentration at which inhibition is half-maximal. A high value points to weaker potency in that assay. As for `CCC(=O)OC(CC)c1nc2c(C(F)(F)F)cccc2c(O)c1C(=O)Nc1nccs1` (stereo in doubt; 102), the ED50 in the experiment on Mus musculus [6] came out at 50 mg/kg; in the experiment on Mus musculus [12], 4.6 mg/kg; in the experiment listed under Rattus norvegicus [15] it was 0.7 mg/kg; in the experiment with Rattus norvegicus [5] it was 0.7 mg/kg. The ED100 is over 300 mg/kg in the experiment with Rattus norvegicus [13] and over 250 mg/kg in the experiment on Rattus norvegicus [14]. Moreover, the ED40 in the experiment with Rattus norvegicus [16] is 4 mg/kg. For the same molecule, the IC50 in experiment [17] was 3 µM; on Cyclooxygenase, 2.1 µM.

Regarding `CN1C(C(=O)Nc2ccccn2)=C(O)c2ccccc2S1(=O)=O` [PIROXICAM], the figures for the median effective dose (ED50) with Mus musculus [6] (setting [20]) and in the experiment on Rattus norvegicus [5] (setting [19]) were 3.3 mg/kg and 0.8 mg/kg, respectively. Also, the ED100 with Rattus norvegicus [13] is 9 mg/kg; in the experiment on Rattus norvegicus [14], 20 mg/kg. Besides, the ED40 in the experiment on Rattus norvegicus [16] was 8 mg/kg. The half-inhibitory concentration (IC50) in experiment [17] is over 100 µM.

On to `O=C(Nc1nccs1)c1c(C(Cl)Cl)nc2c(C(F)(F)F)cccc2c1O`, for which the ED50 with Mus musculus [6] (setting [20]) came out at 1.1 mg/kg; in the experiment with Rattus norvegicus [5] (setting [19]), 48 mg/kg. Also, the ED100 with Rattus norvegicus [13] was 270 mg/kg; with Rattus norvegicus [14] it was over 500 mg/kg. This molecule had an ED40 in the experiment with Rattus norvegicus [16] of over 100 mg/kg. Besides, the IC50 in experiment [17] turned out to be 2 µM; against Cyclooxygenase, 1.8 µM.

Regarding `CCCCC(O)c1nc2c(C(F)(F)F)cccc2c(O)c1C(=O)Nc1nccs1` (stereo unspecified), the ED50 is at least 100 mg/kg in the experiment with Mus musculus [6] (setting [20]) and over 20 mg/kg in the experiment on Rattus norvegicus [5] (setting [19]). The molecule also showed an ED40 with Rattus norvegicus [18] of over 100 mg/kg.

With `CCC(=O)OC(CC)c1nc2c(C(F)(F)F)cccc2c(O)c1C(=O)Nc1ccccn1` (stereo unspecified), in the experiment with Mus musculus [4], the ED50 result is “inactive”. In the experiment with Rattus norvegicus [5] (setting [19]), the median effective dose (ED50) was over 5 mg/kg.
